According to ChEMBL document CHEMBL4229344 (Eur J Med Chem, 2018):

Legend:
[1] = tested on: Hepatocyte growth factor receptor (Homo sapiens), P08581 [M1250T]; experiment: Binding affinity to human partial length MET M1250T mutant (D1010 to S1367 residues) expressed in bacterial expression system assessed as residual binding level at 1 uM by Kinomescan method relative to control
Method in brief: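 Kinome-wide single-concentration binding screen (KINOMEscan) at 1 μM against a panel of 468 purified kinases and mutants. Read-out is relative binding of each kinase compared with control. Selectivity across the panel was summarised as an S(10) score.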

[2] = molecular target: Serine/threonine-protein kinase 32B (Homo sapiens) (UniProt Q9NY57); experiment: Binding affinity to wild-type human full length YANK2 (M1 to S414 residues) expressed in bacterial expression system assessed as residual binding level at 1 uM by Kinomescan method relative to control
Method in brief: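 KINOMEscan competition binding against 468 purified kinases/mutants, test compound at 1 µM; residual binding relative to control.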

[3] = molecular target: Serine/threonine-protein kinase 32A (Homo sapiens) (UniProt Q8WU08); experiment: Binding affinity to wild-type human full length YANK1 (M1 to L396 residues) expressed in mammalian expression system assessed as residual binding level at 1 uM by Kinomescan method relative to control
Method in brief: (§1)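 Single-concentration KINOMEscan (DiscoverX) binding screen at 1 μM against a panel of 468 purified kinases and mutants. The read-out is binding relative to control.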

[4] = molecular target: Serine/threonine-protein kinase TNNI3K (Homo sapiens) (UniProt Q59H18); experiment: Binding affinity to wild-type human full length TNNI3K (M1 to S835 residues) expressed in bacterial expression system assessed as residual binding level at 1 uM by Kinomescan method relative to control; method in brief: as §1
[5] = Tmax in Sprague-Dawley rat at 10 mg/kg, po; assay type: ADME, organism-based; conditions: in vivo
Method in brief: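 Male Sprague-Dawley rats, 6–8 weeks old and fasted overnight, dosed IV at 1 mg/kg or PO at 10 mg/kg. Formulation was 5% DMSO/40% PEG400/55% saline (1 mg/mL). Jugular blood collected on heparin from 1 min to 8 h (IV) or 5 min to 24 h (PO). Plasma separated by centrifugation at 2–8 °C and stored at −80 °C.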

[6] = molecular target: Dual specificity mitogen-activated protein kinase kinase 5 (Homo sapiens) (UniProt Q13163); experiment: Binding affinity to wild-type human partial length MEK5 (L98 to P448 residues) expressed in mammalian expression system assessed as residual binding level at 1 uM by Kinomescan method relative to control
[7] = molecular target: 5'-AMP-activated protein kinase catalytic subunit alpha-1 (Homo sapiens) (UniProt Q13131); experiment: Binding affinity to wild-type human partial length AMPK alpha1 (M1 to E306 residues) expressed in bacterial expression system assessed as residual binding level at 1 uM by Kinomescan method relative to control
Method in brief: (§2)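 Kinome-wide competition binding screen against a panel of 468 purified kinases/mutants, with the test compound at a single concentration of 1 μM. Read-out is the relative binding activity of each kinase in the presence of compound.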

[8] = molecular target: Cyclin-dependent kinase 16 (Homo sapiens) (UniProt Q00536); experiment: Binding affinity to wild-type human partial length PCTK1 (G160 to A474 residues) expressed in mammalian expression system assessed as residual binding level at 1 uM by Kinomescan method relative to control
[9] = molecular target: Serine/threonine-protein kinase OSR1 (Homo sapiens) (UniProt O95747); experiment: Binding affinity to wild-type human full length OSR1 (M1 to S527 residues) expressed in mammalian expression system assessed as residual binding level at 1 uM by Kinomescan method relative to control; method in brief: as §1
[10] = Apparent volume of distribution in Sprague-Dawley rat at 1 mg/kg, iv; assay type: ADME, organism-based; conditions: in vivo, read-out: Vz
[11] = tested on: Tyrosine-protein kinase ABL1 (Homo sapiens), P00519 [F317L]; experiment: Binding affinity to human phosphorylated ABL1 F317L mutant (S229 to K512 residues) expressed in mammalian expression system assessed as residual binding level at 1 uM by Kinomescan method relative to control
Method in brief: (§3)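 Single-concentration (1 μM) competition-binding screen run by KINOMEscan against a panel of 468 purified kinases and mutants. The read-out is the relative binding activity of the test compound to each kinase.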

[12] = molecular target: Cyclin-dependent kinase 19 (Homo sapiens) (UniProt Q9BWU1); experiment: Binding affinity to wild-type human partial length CDK11 (M1 to N360 residues) expressed in bacterial expression system assessed as residual binding level at 1 uM by Kinomescan method relative to control; method in brief: as §2
[13] = molecular target: Serine/threonine-protein kinase PLK2 (Homo sapiens) (UniProt Q9NYY3); experiment: Binding affinity to wild-type human partial length PLK2 (H58 to F354 residues) expressed in mammalian expression system assessed as residual binding level at 1 uM by Kinomescan method relative to control
Method in brief: (§4)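 KINOMEscan competition binding against a panel of 468 purified kinases/mutants, compound tested at 1 μM; readout is relative binding activity versus control.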

[14] = molecular target: Casein kinase II subunit alpha (Homo sapiens) (UniProt P68400); experiment: Binding affinity to wild-type human full length CSNK2A1 (M1 to Q391 residues) expressed in mammalian expression system assessed as residual binding level at 1 uM by Kinomescan method relative to control; method in brief: as §3
[15] = molecular target: Serine/threonine-protein kinase WNK1 (Homo sapiens) (UniProt Q9H4A3); experiment: Binding affinity to wild-type human partial length WNK1 (Q194 to A490 residues) expressed in mammalian expression system assessed as residual binding level at 1 uM by Kinomescan method relative to control
[16] = molecular target: Interferon-induced, double-stranded RNA-activated protein kinase (Homo sapiens) (UniProt P19525); experiment: Binding affinity to wild-type human partial length PRKR (F247 to C551 residues) expressed in bacterial expression system assessed as residual binding level at 1 uM by Kinomescan method relative to control
EOL1 = experiment: Antitumor activity against human EOL-1 cells engrafted in ip dosed NOD-SCID mouse assessed as reduction of cell density in bone marrow administered 3 weeks post cell inoculation by FACS analysis; assay type: functional, organism-based
Method in brief: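 Daily i.p. dosing started 3 weeks after inoculation at 7.5, 15 or 30 mg/kg/day. Mice monitored daily and euthanized when moribund or at hind-limb paralysis. Bone marrow cells, after red-cell lysis, stained with PE anti-HLA-ABC and counted by flow cytometry.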

[17] = Half life in Sprague-Dawley rat at 10 mg/kg, po; assay type: ADME, organism-based; conditions: in vivo
[18] = molecular target: Membrane-associated tyrosine- and threonine-specific cdc2-inhibitory kinase (Homo sapiens) (UniProt Q99640); experiment: Binding affinity to wild-type human partial length PKMYT1 (A88 to G366 residues) expressed in bacterial expression system assessed as residual binding level at 1 uM by Kinomescan method relative to control; method in brief: as §4
[19] = molecular target: Platelet-derived growth factor receptor alpha (Homo sapiens, UniProt P16234); experiment: Inhibition of PDGFRalpha in human EOL-1 cells assessed as decrease in ERK phosphorylation at T202/Y204 residues after 2 hrs in presence of PDGF-AA by Western blot analysis; assay type: cell-based
[20] = molecular target: Macrophage-stimulating protein receptor (Homo sapiens) (UniProt Q04912); experiment: Binding affinity to wild-type human partial length MST1R (I1057 to L1363 residues) expressed in bacterial expression system assessed as residual binding level at 1 uM by Kinomescan method relative to control

Chain of Serine/threonine-protein kinase 32B (Homo sapiens) (Q9NY57 whole entry, the tested form may be a part): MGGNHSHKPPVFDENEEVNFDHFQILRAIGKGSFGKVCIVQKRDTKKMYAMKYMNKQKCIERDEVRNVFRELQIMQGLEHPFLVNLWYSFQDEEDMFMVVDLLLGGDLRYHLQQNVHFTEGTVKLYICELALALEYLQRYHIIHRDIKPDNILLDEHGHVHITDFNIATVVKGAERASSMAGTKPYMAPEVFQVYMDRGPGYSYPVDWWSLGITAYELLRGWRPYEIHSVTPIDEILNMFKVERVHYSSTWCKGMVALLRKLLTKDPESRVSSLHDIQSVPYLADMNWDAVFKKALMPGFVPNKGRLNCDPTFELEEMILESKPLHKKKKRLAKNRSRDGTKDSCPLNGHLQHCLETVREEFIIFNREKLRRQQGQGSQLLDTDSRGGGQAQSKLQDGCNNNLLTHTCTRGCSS
Chain of Platelet-derived growth factor receptor alpha (P16234 whole entry, the tested form may be a part): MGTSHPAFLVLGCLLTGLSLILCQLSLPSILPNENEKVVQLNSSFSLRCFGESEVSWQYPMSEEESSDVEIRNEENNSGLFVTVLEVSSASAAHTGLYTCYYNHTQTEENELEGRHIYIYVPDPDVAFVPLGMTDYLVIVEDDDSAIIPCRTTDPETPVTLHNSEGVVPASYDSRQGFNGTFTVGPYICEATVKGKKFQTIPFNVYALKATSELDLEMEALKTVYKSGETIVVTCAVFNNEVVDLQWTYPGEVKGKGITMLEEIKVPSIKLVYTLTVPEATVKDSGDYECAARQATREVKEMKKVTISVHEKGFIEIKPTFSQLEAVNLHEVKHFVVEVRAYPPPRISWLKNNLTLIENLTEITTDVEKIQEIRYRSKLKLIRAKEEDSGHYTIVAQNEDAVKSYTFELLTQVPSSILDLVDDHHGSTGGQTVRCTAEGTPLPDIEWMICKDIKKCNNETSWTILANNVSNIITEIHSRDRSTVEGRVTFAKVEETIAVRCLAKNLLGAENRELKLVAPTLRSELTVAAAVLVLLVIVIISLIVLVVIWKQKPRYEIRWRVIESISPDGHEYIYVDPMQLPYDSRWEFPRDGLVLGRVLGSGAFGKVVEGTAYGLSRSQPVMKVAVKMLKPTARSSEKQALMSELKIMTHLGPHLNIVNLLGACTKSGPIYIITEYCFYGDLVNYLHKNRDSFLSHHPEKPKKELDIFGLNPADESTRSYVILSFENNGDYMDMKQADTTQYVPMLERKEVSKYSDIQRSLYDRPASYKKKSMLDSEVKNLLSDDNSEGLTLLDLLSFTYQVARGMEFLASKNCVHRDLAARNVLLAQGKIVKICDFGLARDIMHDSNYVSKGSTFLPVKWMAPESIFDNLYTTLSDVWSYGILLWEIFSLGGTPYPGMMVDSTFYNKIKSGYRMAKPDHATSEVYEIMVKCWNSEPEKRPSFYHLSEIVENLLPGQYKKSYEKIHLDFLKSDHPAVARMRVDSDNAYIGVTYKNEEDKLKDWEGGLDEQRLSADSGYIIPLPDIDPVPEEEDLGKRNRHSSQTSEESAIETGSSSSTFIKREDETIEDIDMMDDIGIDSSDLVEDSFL
Chain of Serine/threonine-protein kinase PLK2 (Homo sapiens) (Q9NYY3 whole entry, looked up, the tested form may be a part): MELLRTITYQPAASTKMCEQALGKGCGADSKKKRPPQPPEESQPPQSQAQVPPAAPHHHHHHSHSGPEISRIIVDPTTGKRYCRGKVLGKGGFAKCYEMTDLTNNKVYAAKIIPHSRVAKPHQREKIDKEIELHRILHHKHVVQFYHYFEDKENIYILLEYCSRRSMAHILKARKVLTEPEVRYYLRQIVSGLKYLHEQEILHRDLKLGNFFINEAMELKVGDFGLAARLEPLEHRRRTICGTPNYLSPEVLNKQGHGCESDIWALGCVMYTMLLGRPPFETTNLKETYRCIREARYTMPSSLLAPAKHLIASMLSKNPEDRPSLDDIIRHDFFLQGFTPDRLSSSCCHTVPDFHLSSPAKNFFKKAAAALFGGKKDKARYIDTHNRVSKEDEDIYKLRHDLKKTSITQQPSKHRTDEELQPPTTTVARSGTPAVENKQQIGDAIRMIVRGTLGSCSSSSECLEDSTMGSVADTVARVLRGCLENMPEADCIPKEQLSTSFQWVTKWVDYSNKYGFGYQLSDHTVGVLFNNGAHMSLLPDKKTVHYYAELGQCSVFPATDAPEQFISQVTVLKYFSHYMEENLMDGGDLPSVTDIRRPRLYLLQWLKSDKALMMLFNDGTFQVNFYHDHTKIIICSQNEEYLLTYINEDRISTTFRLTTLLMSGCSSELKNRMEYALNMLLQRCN
Chain of Interferon-induced, double-stranded RNA-activated protein kinase (Homo sapiens) (P19525 whole entry, the tested form may be a part): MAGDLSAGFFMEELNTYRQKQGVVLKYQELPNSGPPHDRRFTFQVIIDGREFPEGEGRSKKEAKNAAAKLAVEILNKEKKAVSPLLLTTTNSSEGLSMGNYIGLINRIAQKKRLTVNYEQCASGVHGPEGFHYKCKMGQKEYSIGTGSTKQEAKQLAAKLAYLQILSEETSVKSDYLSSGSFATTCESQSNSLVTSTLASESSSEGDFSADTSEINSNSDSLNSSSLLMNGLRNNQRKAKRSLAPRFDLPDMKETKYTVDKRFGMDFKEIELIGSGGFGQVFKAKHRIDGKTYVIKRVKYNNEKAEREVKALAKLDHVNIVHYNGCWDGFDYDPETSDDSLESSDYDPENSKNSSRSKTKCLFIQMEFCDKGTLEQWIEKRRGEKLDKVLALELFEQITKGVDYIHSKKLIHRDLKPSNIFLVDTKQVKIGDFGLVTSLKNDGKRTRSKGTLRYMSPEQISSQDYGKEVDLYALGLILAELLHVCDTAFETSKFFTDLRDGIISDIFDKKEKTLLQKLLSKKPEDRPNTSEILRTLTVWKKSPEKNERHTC
Chain of Serine/threonine-protein kinase OSR1 (Homo sapiens) (O95747 2-527 limits assumed): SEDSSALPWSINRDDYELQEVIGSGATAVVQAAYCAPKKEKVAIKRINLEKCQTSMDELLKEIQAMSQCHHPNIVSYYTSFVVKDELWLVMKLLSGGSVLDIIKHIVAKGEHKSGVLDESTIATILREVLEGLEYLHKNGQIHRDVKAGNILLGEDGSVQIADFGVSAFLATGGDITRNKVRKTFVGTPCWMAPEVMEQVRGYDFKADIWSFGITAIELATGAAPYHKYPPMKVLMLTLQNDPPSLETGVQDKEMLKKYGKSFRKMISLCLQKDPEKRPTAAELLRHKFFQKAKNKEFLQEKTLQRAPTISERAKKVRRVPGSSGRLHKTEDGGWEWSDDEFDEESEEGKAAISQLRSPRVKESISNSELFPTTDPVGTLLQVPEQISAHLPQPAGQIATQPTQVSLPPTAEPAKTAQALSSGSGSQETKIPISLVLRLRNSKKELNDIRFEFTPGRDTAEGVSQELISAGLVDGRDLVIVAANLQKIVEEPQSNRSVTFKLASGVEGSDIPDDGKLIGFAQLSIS
Chain of Casein kinase II subunit alpha (Homo sapiens) (P68400 whole entry, looked up, the tested form may be a part): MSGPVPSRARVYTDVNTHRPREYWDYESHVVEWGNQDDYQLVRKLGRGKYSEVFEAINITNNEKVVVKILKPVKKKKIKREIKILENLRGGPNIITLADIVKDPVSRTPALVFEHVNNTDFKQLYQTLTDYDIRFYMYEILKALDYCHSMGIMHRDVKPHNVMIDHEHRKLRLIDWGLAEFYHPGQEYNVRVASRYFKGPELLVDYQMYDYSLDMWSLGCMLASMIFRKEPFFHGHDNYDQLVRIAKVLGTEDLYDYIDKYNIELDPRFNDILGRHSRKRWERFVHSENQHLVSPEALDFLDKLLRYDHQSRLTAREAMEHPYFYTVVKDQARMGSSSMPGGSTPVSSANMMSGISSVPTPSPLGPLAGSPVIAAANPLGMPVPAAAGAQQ
Chain of Dual specificity mitogen-activated protein kinase kinase 5 (Homo sapiens) (Q13163 whole entry, the tested form may be a part): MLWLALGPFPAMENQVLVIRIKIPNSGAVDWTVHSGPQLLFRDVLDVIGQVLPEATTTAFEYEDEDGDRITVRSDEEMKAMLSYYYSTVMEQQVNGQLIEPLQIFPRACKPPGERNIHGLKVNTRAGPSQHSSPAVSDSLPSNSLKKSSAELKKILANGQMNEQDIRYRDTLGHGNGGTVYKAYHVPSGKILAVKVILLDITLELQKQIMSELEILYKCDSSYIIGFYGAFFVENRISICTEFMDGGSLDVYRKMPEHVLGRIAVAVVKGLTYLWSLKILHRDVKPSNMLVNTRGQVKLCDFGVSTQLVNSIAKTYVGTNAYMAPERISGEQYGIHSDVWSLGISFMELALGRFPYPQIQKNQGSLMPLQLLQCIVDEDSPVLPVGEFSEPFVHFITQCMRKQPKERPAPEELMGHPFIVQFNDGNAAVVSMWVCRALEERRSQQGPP
Chain of Serine/threonine-protein kinase 32A (Homo sapiens) (Q8WU08 whole entry, the tested form may be a part): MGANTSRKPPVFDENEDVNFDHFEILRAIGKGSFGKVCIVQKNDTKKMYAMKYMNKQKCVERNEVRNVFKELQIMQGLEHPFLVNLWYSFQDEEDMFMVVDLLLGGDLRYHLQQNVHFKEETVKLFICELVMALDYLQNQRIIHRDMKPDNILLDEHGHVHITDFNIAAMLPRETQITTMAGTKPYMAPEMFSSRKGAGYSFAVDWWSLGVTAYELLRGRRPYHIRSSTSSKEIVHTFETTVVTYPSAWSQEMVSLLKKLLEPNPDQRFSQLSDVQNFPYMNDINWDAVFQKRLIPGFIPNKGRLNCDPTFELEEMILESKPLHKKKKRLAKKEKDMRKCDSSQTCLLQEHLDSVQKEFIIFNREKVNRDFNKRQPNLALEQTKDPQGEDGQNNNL
Chain of Cyclin-dependent kinase 16 (Homo sapiens) (Q00536 whole entry, the tested form may be a part): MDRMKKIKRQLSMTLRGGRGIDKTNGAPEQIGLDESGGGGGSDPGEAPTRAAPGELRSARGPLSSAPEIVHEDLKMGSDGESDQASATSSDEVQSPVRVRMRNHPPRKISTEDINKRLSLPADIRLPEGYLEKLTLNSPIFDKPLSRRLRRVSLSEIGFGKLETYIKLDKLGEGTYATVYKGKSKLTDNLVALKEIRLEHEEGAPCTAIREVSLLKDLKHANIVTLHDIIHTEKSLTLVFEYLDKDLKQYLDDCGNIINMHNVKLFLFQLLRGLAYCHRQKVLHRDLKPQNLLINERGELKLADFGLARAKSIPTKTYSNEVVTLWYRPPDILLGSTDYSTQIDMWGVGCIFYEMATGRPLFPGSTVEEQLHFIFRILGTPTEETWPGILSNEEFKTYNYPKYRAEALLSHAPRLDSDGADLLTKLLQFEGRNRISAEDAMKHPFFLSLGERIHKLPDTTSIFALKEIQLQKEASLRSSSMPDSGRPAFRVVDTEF

Compound Cc1ccc(NC(=O)c2ccc(CN(CCN(C)C)C(=O)c3cccnc3)cc2)cc1Nc1nccc(-c2cccnc2)n1 has an Activity [1] of 86%, an Activity [2] of 82% and an Activity [3] of 100%. For the same compound, the Activity [4] was 100%, the Tmax [5] was 1.5 h and the Activity [6] was 100%. For the same compound, the Activity [7] was 92%, the Activity [8] was 100% and the Activity [9] was 100%. The Vd [10] was 5.98 L/kg, the Activity [11] was 87% and the Activity [12] was 82%. For the same compound, the Activity [13] was 87%, the Activity [14] was 81% and the Activity [15] was 85%. For the same compound, the Activity [16] was 100%, the Activity (EOL1) was “Dose-dependent effect” and the half-life [17] was 2.03 h. The Activity [18] was 84%, the inhibition [19] was “Dose-dependent effect” and the Activity [20] was 100%.
